According to ChEMBL document CHEMBL1933020, “A novel series of glucagon receptor antagonists with reduced molecular weight and lipophilicity” (Bioorg Med Chem Lett, 2012):
Converted amounts (≈) assume the structure as drawn.

Key:
[1] = molecular target: Glucagon receptor (Rattus norvegicus) (UniProt P30082); test: Antagonist activity at rat GCGR assessed as inhibition of glucagon-induced cAMP production
Glucagon receptor = Glucagon receptor (Homo sapiens, UniProt P47871); test: Displacement of [125I]Glucagon-Cex from human GCGR
Summary of the method: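 Displacement of [125I]glucagon-Cex from membranes containing the human glucagon receptor, run with 0.2% BSA. Values are geometric means of n ≥ 2 determinations.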

[2] = Permeability across low transporter-containing MDCK2 cells; format: ADME, cell-based, Canis lupus familiaris, MDCK-II; conditions: dog, MDCK; read-out: permeability
Rattus norvegicus [3] = test: Half life in Wistar-Han rat at 1 mg/kg, iv and 5 mg/kg, po; format: ADME, organism-based; conditions: in vivo
Summary of the method: (§1)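 Wistar-Han rats were dosed at 1 mg/kg i.v. and 5 mg/kg p.o.; pharmacokinetic parameters were derived from the plasma profiles.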

Rattus norvegicus [4] = test: Antidiabetic activity in Wistar-Han rat assessed as reduction in glucagon-induced blood glucose excursion at 30 mg/kg, iv after 11 mins; format: functional; design: scale not given: the % may be the effect or the level left
Summary of the method: (§2)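 Wistar-Han rats received compound or vehicle i.v. at t = 0 (1, 10 or 30 mg/kg), then a 3 µg/kg i.v. glucagon bolus at 15 min. Blood glucose was sampled at 0, 10, 26, 32, 50 and 80 min, and compound plasma levels were measured. n = 6 rats per dose group.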

[5] = molecular target: T1, Gastric inhibitory polypeptide receptor (Homo sapiens, UniProt P48546); test: Displacement of [125I]GIP from human GIPR
T1 sequence (P48546 whole entry): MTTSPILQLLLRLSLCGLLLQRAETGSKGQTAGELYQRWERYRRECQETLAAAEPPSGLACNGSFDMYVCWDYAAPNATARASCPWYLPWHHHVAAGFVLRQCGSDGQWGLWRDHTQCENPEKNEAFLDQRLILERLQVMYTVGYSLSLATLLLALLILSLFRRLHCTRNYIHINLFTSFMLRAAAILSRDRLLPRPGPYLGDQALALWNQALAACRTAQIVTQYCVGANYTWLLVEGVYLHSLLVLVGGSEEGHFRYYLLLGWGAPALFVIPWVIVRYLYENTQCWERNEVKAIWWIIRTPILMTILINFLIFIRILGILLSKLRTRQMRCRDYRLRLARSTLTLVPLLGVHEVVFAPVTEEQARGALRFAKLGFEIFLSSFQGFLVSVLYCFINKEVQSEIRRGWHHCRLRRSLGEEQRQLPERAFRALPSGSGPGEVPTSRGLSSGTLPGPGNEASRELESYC

[6] = Lipophilicity, log D of the compound in octanol-phosphate buffer at pH 7.4; format: physicochemical; conditions: octanol/phosphate buffer, read-out: logD
Summary of the method: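 Shake-flask partition between octanol and buffer at pH 7.4.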

Rattus norvegicus [7] = test: Volume of distribution at steady state in Wistar-Han rat at 1 mg/kg, iv and 5 mg/kg, po; format: ADME, organism-based; conditions: in vivo
Summary of the method: as §1

[8] = molecular target: Glucagon-like peptide 1 receptor (Homo sapiens, UniProt P43220); test: Displacement of [125I]GLP-1 from human GLP1R
Summary of the method: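 Displacement of [125I]GLP-1 from membranes expressing the human GLP-1 receptor.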

[9] = Plasma concentration in Wistar-Han rat at 10 mg/kg, iv after 11 mins; format: ADME, organism-based; design: dose 10 mg/kg, route intravenous
Summary of the method: as §2

[10] = Kinetic solubility of the compound at pH 6.5; format: physicochemical; conditions: buffer, read-out: Kinetic_solubility
[11] = Plasma concentration in Wistar-Han rat at 1 mg/kg, iv after 11 mins; format: ADME, organism-based; design: dose 1 mg/kg, route intravenous
Summary of the method: as §2

Rattus norvegicus [12] = test: Antidiabetic activity in Wistar-Han rat assessed as reduction in glucagon-induced blood glucose excursion at 10 mg/kg, iv after 11 mins; format: functional; design: scale not given: the % may be the effect or the level left
Summary of the method: as §2

Rattus norvegicus [13] = test: Antidiabetic activity in Wistar-Han rat assessed as reduction in glucagon-induced blood glucose excursion at 1 mg/kg, iv after 11 mins; format: functional; design: scale not given: the % may be the effect or the level left
Summary of the method: as §2

[14] = Cytotoxicity against human THLE cells after 72 hrs; format: cell-based; conditions: thle
Summary of the method: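 Transformed human liver epithelial (THLE) cells were exposed to compound for 72 h. Cytotoxicity was read as cellular ATP depletion and reported as the concentration predicted to kill 50% of cells.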

[15] = Apparent intrinsic clearance in rat liver microsomes; format: ADME, Microsome; conditions: read-out: CLH
Rattus norvegicus [16] = test: Oral bioavailability in Wistar-Han rat at 5 mg/kg; format: ADME, organism-based; conditions: in vivo
Summary of the method: as §1

[17] = Plasma concentration in Wistar-Han rat at 30 mg/kg, iv after 11 mins; format: ADME, organism-based; design: dose 30 mg/kg, route intravenous
Summary of the method: as §2

Chain of Glucagon-like peptide 1 receptor (P43220 whole entry): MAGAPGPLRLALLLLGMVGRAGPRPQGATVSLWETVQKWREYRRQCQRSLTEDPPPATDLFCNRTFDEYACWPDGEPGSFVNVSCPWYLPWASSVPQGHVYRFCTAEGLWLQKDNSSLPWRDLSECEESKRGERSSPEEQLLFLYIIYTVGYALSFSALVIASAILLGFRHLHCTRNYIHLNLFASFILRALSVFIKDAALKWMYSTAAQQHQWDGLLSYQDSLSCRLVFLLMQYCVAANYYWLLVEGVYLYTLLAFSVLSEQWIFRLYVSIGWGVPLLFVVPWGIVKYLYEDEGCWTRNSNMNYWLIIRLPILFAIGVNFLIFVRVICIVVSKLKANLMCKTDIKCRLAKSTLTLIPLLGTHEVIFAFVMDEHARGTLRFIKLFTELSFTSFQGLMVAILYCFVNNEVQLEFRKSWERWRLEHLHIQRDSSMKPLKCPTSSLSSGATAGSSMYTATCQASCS
Chain of Glucagon receptor (P47871 whole entry): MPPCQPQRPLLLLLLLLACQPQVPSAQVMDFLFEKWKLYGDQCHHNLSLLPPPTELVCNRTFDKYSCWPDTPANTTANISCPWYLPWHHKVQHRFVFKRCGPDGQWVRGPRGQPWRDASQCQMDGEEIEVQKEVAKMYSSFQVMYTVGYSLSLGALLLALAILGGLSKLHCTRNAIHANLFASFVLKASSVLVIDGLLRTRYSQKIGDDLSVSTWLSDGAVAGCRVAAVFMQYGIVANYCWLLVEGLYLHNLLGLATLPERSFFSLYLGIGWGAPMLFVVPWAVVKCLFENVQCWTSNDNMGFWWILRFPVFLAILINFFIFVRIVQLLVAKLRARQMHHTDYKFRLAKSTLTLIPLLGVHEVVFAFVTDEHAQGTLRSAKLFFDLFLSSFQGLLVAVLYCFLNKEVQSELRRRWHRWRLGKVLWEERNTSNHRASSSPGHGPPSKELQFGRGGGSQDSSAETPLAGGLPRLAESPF

Compound: O=C(O)CCNC(=O)c1ccc(C(Nc2cnn(-c3ccc(C(F)(F)F)cc3)c2)C2CCCC2)cc1 (single isomer, unassigned; (+))
- Kb [1]: 2340 nM
- Ki (Glucagon receptor): 9 nM
- Papp [2]: 6.34 ×10⁻⁶ cm/s
- t1/2 (Rattus norvegicus [3]): 24 min
- Activity (Rattus norvegicus [4]): 24%
- Ki [5]: 152 nM
- logD [6]: 2.27
- Vdss (Rattus norvegicus [7]): 1.27 L/kg
- Ki [8]: 3340 nM
- concentration at 11 min [9]: 2280 ng/mL
- solubility kinetic [10]: 320 µM (≈ 160 µg/mL)
- concentration at 11 min [11]: 300 ng/mL
- Activity (Rattus norvegicus [12]): 20%
- Activity (Rattus norvegicus [13]): 12%
- IC50 [14]: 235000 nM
- CLint scaled [15]: < 25 mL/min/kg
- F (Rattus norvegicus [16]): 2%
- concentration at 11 min [17]: 21000 ng/mL
